Rows were chosen to be rich in hits. Some 3.5% of all compounds tested hit in one or more screens of this group.
MrgX1 ag = agonists of human MrgX1 receptor; actives 0.44% (n = 310,000); AID 588627; MrgX1-HEK293 cells, Fluo-4 calcium fluorescence, agonist mode; stronger effect = higher value; B-score at 10 µM; Q96LB2;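 active = calcium response B-score plate-corrected fluorescence ratio at least 3 library SD, with starting fluorescence B-score inside 5 SD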
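Material: HEK293 cells stably expressing human MrgX1 receptor | Quantity: 15,000 cells per well | Times: Cells plated overnight, dye loaded 0.5 h 37 °C, 0.5 h room temperature | Measured by: Kinetic Fluo-4 NW fluorescence of intracellular calcium | Control set: Positive and negative controls per plate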
MrgX1 PAM = allosterically activates human MrgX1 receptor signaling | Q96LB2 | MrgX1-HEK293, Fluo-4 calcium flux, FDSS; stronger effect = higher value | B-score at 10 µM | actives 0.63% (n = 310,000);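 active = plate-corrected calcium response at least 3 library SD above typical, normal starting fluorescence, not activating the receptor alone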;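 note: compound read alongside a low EC10 to EC30 dose of BAM8-22 agonist; peak minus trough fluorescence over baseline measured at the second addition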
RGS4 block = human RGS4 inhibition; B-score at 10 µM; P49798; actives 0.45% (n = 310,000); HEK293 M3R/RGS4 inducible, Fluo-4 calcium flux; stronger effect = higher value; triggered by carbachol at its EC20; AID 463165;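 active = B-score, a plate-corrected calcium signal, over three deviations above library mean, with baseline fluorescence within five deviations of library mean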;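 note: RGS4 expression induced by doxycycline in cells with stable M3 receptor; B-score is computed from the integrated fluorescence ratio over baseline after carbachol; higher B-score means a larger calcium signal and so more RGS4 inhibition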
Target sequence (P49798 whole entry, looked up): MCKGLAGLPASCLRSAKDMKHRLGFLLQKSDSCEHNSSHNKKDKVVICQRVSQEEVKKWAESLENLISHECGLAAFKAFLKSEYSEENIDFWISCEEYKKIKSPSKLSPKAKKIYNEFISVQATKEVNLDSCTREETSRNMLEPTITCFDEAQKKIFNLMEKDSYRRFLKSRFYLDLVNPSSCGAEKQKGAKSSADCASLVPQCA
RGS4 pot = RGS4 potentiation or activation; HEK293 M3R/inducible RGS4, carbachol calcium flux Fluo4; stronger effect = lower value; B-score at 10 µM; actives 0.92% (n = 310,000); AID 463111;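 active = B-score of the integrated calcium signal more than 4 SD below the library mean, with starting fluorescence not abnormally high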;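 note: negative B-score means reduced calcium response which marks RGS4 activation or potentiation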
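Also added: carbachol at ECmax as muscarinic agonist stimulus; Assay system: HEK293 cells with stable M3R and inducible RGS4; Timing: overnight RGS4 induction, 30 min dye load 37 °C, 20 min compound RT; Measured by: Fluo4-AM (2 µM) calcium-flux fluorescence, kinetic read.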
MrgX1 antagonist = human MrgX1 receptor antagonism, primary screen; actives 1.3% (n = 310,000); Q96LB2; B-score at 10 µM; MRGX1-HEK293 calcium flux, Fluo-4, BAM8-22 antagonism; stronger effect = lower value;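 active = calcium-response B-score plate-corrected more than 3 library SD below zero, starting fluorescence within 5 deviations, no agonist response on first addition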;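 note: peak minus trough fluorescence over baseline after final BAM8-22 challenge near maximal dose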
An asterisk follows results filed as active; i = inactive; . = no result given; ! = a repeat was not active.

SMILES	MrgX1 ag	MrgX1 PAM	RGS4 block	RGS4 pot	MrgX1 antagonist
O=C(c1ccc(F)cc1)C(Cc1ccccc1)N1CCCCC1 (stereo unspecified)	i	i	i	i	i
COc1ccc(CN2C(=O)NC(=O)/C(=C\c3ccco3)C2=O)cc1	i	i	i	i	i
Cc1c(C(=O)N2CCC3(CC2)OCCO3)oc2ccc(S(=O)(=O)N3CCCCC3)cc12	i	i	i	i	-5.27*
O=P(Nc1ccccc1)(Oc1ccccc1)Oc1ccccc1	i	i	i	i	i
CC(=O)OC1C2CCCC1C(N1CCCC1)CC2 (stereo unspecified)	i	i	i	i	i
CCOc1cc2c(cc1OCC)-n1cccc1C(c1cccc(OCC)c1O)NC2 (stereo unspecified)	i	i	i	i	i
CCN1CCN(CC(c2ccccc2)c2ccccc2)CC1	i	i	i	-7.02*	i
C=C(COC(C)=O)CC1CC(O)[C@]2(C)OC3CC4OC5C[C@]6(C)O[C@]7(C)CCC8OC9C[C@]%10(C)OC%11C(C)=CC(=O)OC%11CC%10OC9C[C@@H](C)C8OC7CC6O[C@]5(C)C/C=C\C4OC3CC2O1 (stereo partly specified)	.	.	18.4*	i	.
COc1ccccc1NC(=O)c1cn(CCC#N)nc1-c1cccc(Cl)c1	i	i	i	i	i
CCN(CC)c1ccc(N=Cc2c(O)n(Cc3ccccc3)c(=O)[nH]c2=O)cc1	i	i	i	-7.27*!	i
COc1ccc2c(c1)NP(=S)(Oc1ccccc1)N2 (stereo unspecified)	i	i	i	i	i
O=C(CCCc1ccccc1)NCCc1cnc[nH]1	i	i	i	i	i
Cc1cc(N2CCCC2)ccc1C=C(C#N)C#N	i	i	i	i	-5.47*
CN/C=C(/Cl)P(=O)(OC(C)C)OC(C)C	i	i	i	i	i
CN1CCN(c2ccc([N+](=O)[O-])c3no[n+]([O-])c23)CC1	i	i	i	-8.24*	i
C=CCN1CCC2(C)c3cc(O)ccc3CC1C2C (stereo unspecified)	i	i	i	i	i
C=C1C2[C@H](OC(C)=O)[C@@H]3CC(=O)[C@]4(C)OC[C@@]3(C)[C@@]4(O)[C@@H](OC(C)=O)[C@H](OC(C)=O)[C@@]2(COC(=O)c2ccccc2)[C@@H](OC(C)=O)C[C@@H]1O (stereo partly specified)	i	i	i	i	-5.39*
C=CCc1ccc(OC)cc1	i	i	.	.	i
COc1ccccc1/C=N/N=C(/N)N[N+](=O)[O-]	i	i	i	i	-7.7*
CN1C(=O)C(=Cc2ccccc2OCc2ccccc2Cl)C(=O)N(C)C1=O	i	i	i	i	i
Cc1cnc(NC(=O)CN2CCCCC2)s1	i	i	i	i	i
CCC1C=CC=CC[C@H](C)[C@@H](O)[C@](C)(O)C(=O)[C@@H](C)[C@H](O)[C@@H](C)C(=O)[C@H](C)[C@@H](O)[C@H](C)C=CC(=O)OC2[C@@H](C)C(CC1)OC1(CC[C@@H](C)C(C[C@H](C)O)O1)[C@@H]2C (stereo partly specified)	i	i	.	.	-4.83*
CC(Cc1ccccc1Sc1ccccc1)N(C)C (stereo unspecified)	i	i	i	-9.33*	i
COc1cccc(OP(=O)(Nc2ccccc2)Oc2cccc(OC)c2)c1	i	i	i	-9.89*	i
Cc1c(C(c2ccc(Cl)cc2Cl)c2c(O)c3ccccc3oc2=O)c(=O)n(-c2ccccc2)n1C (stereo unspecified)	i	13.6*	i	i	i
SMILES	MrgX1 ag	MrgX1 PAM	RGS4 block	RGS4 pot	MrgX1 antagonist
N/C(=N\[N+](=O)[O-])N1CCN(C(=O)Oc2ccccc2)CC1	i	i	i	i	i
CCn1cc(C(=O)N2CCC3(CC2)OCCO3)c(=O)c2cc(S(=O)(=O)N3CCCC3)ccc21	i	i	i	i	i
O=C(O)c1ccc(NC(=O)N2C[C@H]3C[C@@H](C2)c2cccc(=O)n2C3)cc1	i	i	i	-10.1*	i
CC1(C)CC(=O)C(C=NCCN2CCN(C(=O)Cc3ccc(F)cc3)CC2)=C(O)C1	i	i	i	i	i
CCN(CC)c1ccc(/C=N/c2sc3c(c2C#N)C2CCN3CC2)c(O)c1	i	16.7*	.	.	i
N/C(=N\N=C\c1ccc(O)cc1O)N[N+](=O)[O-]	i	i	i	i	i
CCOC(=O)c1cncn1[C@H](C)c1ccccc1	i	i	i	i	i

Bioassay records from PubChem BioAssay.
